In ChEMBL document CHEMBL1138515, “Synthesis and biological characterization of B-ring amino analogues of potent benzothiadiazine hepatitis C virus polymerase inhibitors” (J Med Chem, 2009):

How the values were obtained:
[1] = Inhibition of HCV1a H77 NS5B assessed as [3H]UTP incorporation into RNA by scintillation counting; set-up: species or system Hepatitis C virus (isolate H77)
In short: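 Two-fold serial inhibitor dilutions were preincubated for 15 min at room temperature with NS5B (genotype 1a H77 or genotype 1b BK, 20-50 nM) in 20 mM Tris-Cl pH 7.4, 2 mM MnCl₂, 1 mM DTT, 1 mM EDTA and 60-125 µM GTP. Reactions were started with 20 µM CTP, 20 µM ATP, 1 µM ³H-UTP, 5 nM template RNA and RNase inhibitor, then run 2-4 h at room temperature.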

Hepatitis C virus [2] = test: Antiviral activity against HCV1a H77 assessed as inhibition of viral replication by cell-based replicon assay; format: functional, organism-based, Hepacivirus hominis; settings: genotype 1a H77
In short: (§1)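 Stable luciferase-reporter subgenomic replicon Huh-7 lines (1a H77; 1b Con1) were seeded at 5000 cells/well in DMEM with 5% FBS. The next day an eight-point half-log dilution series was added from DMSO stocks. After 3 days the cells were lysed, luciferin was added and luminescence was read. EC₅₀ came from percent inhibition of replication at each concentration.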

[3] = Oral bioavailability in Sprague-Dawley rat at 5 mg/kg; format: ADME, organism-based; settings: in vivo
In short: (§2)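 Overnight-fasted Sprague-Dawley rats (n = 3) received a single 5 mg/kg iv or oral dose in DMSO/PEG400 (1:9, v/v). Mean concentrations were fitted multiexponentially. AUC₀₋ₜ was calculated by linear trapezoidal rule and extrapolated to infinity using Cₜ divided by the terminal rate constant.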

[4] = Clearance in Sprague-Dawley rat at 5 mg/kg, iv; format: ADME, organism-based; set-up: dose 5 mg/kg, route intravenous; settings: in vivo; in short: as §2
[5] = Half life in Sprague-Dawley rat at 5 mg/kg, iv; format: ADME, organism-based; set-up: dose 5 mg/kg, route intravenous; settings: in vivo; in short: as §2
[6] = AUC (0 to infinity) in Sprague-Dawley rat at 5 mg/kg, po; format: ADME, organism-based; set-up: time infinity, dose 5 mg/kg, route oral; settings: plasma; in short: as §2
[7] = Cmax in Sprague-Dawley rat at 5 mg/kg, po; format: ADME, organism-based; set-up: dose 5 mg/kg, route oral; settings: in vivo; in short: as §2
Genome polyprotein = Genome polyprotein (Hepatitis C virus genotype 1b (isolate Con1) (HCV), UniProt Q9WMX2); test: Inhibition of HCV1b Con1 NS5B assessed as [3H]UTP incorporation into RNA by scintillation counting
Hepatitis C virus [8] = test: Antiviral activity against HCV1a H77 infected in human Huh7 cells assessed as inhibition viral subgenomic replication; format: functional, organism-based, Hepacivirus hominis; settings: genotype 1a H77, Huh-7; in short: as §1
Hepatitis C virus [9] = test: Antiviral activity against HCV1b Con1 infected in human Huh7 cells assessed as inhibition viral subgenomic replication; format: functional, organism-based, Hepacivirus hominis; settings: isolate Con1, Huh-7; in short: as §1
Hepatitis C virus [10] = test: Antiviral activity against HCV1b Con1 infected in human Huh7 cells assessed as inhibition viral subgenomic replication […]; format: functional, organism-based, Hepacivirus hominis; settings: isolate Con1, Huh-7
[11] = Drug level in Sprague-Dawley rat liver at 5 mg/kg, po after 1 hr; format: ADME, organism-based; set-up: dose 5 mg/kg, route oral; settings: read-out: Drug uptake
In short: (§3)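 Sprague-Dawley rats were given 5 mg/kg orally in DMSO/PEG400 (1:9, v/v). Separate animals were sampled for liver and plasma at 1, 6 and 12 h. Drug in liver (µg/g) and in plasma was measured by LC-MS, and liver/plasma ratios were taken at each time.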

[12] = Drug level in Sprague-Dawley rat liver at 5 mg/kg, po after 6 hrs; format: ADME, organism-based; set-up: dose 5 mg/kg, route oral; settings: read-out: Drug uptake; in short: as §3
[13] = Drug level in Sprague-Dawley rat liver at 5 mg/kg, po after 12 hrs; format: ADME, organism-based; set-up: dose 5 mg/kg, route oral; settings: read-out: Drug uptake; in short: as §3
[14] = Ratio of drug level in liver to plasma of Sprague-Dawley rat at 5 mg/kg, po after 1 hr; format: ADME, organism-based; set-up: dose 5 mg/kg, route oral; settings: liver and plasma; in short: as §3
[15] = Ratio of drug level in liver to plasma of Sprague-Dawley rat at 5 mg/kg, po after 6 hrs; format: ADME, organism-based; set-up: dose 5 mg/kg, route oral; settings: liver and plasma; in short: as §3
[16] = Ratio of drug level in liver to plasma of Sprague-Dawley rat at 5 mg/kg, po after 12 hrs; format: ADME, organism-based; set-up: dose 5 mg/kg, route oral; settings: liver and plasma; in short: as §3

Genome polyprotein, sequence (Q9WMX2 2420-3010 limits assumed): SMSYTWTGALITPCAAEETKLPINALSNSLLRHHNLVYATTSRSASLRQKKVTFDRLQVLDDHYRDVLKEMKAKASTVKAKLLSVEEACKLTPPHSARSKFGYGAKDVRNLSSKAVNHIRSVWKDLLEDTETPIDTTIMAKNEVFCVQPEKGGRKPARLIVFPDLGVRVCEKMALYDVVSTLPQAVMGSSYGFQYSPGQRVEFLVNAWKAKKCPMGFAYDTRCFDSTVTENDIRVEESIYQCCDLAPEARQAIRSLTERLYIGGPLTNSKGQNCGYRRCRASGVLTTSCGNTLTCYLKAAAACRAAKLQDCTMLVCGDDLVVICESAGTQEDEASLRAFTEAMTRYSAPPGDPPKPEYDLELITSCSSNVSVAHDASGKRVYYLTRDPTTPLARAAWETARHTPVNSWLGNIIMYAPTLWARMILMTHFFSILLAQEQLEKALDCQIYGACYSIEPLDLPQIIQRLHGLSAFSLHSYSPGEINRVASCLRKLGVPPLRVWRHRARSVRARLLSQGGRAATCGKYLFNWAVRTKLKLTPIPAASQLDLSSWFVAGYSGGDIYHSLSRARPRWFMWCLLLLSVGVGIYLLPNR

Row | SMILES | IC50 [1] [nM] | EC50 (Hepatitis C virus [2]) [nM] | other results
1 | CC(C)(C)CCC1(NCc2csc3ccccc23)C(=O)C(C2=NS(=O)(=O)c3cc(NS(C)(=O)=O)ccc3N2)=C(O)c2ccccc21 (stereo unspecified) | 19 | 13 | –
2 | COc1cccc(CNC2(CCC(C)(C)C)C(=O)C(C3=NS(=O)(=O)c4cc(NS(C)(=O)=O)ccc4N3)=C(O)c3ccccc32)c1 (stereo unspecified) | 13 | 20 | –
3 | CC(C)CCC1(NC(=O)c2ccccc2)C(=O)C(C2=NS(=O)(=O)c3cc(NS(C)(=O)=O)ccc3N2)=C(O)c2ccccc21 (stereo unspecified) | 108 | – | –
4 | CC(C)(C)CCC1(NC(=O)c2ccccc2)C(=O)C(C2=NS(=O)(=O)c3cc(NS(C)(=O)=O)ccc3N2)=C(O)c2ccccc21 (stereo unspecified) | 151 | – | –
5 | Cn1ccnc1CNC1(CCC(C)(C)C)C(=O)C(C2=NS(=O)(=O)c3cc(NS(C)(=O)=O)ccc3N2)=C(O)c2ccccc21 (stereo unspecified) | 9 | 29 | –
6 | COc1ccc(CNC2(CCC(C)(C)C)C(=O)C(C3=NS(=O)(=O)c4cc(NS(C)(=O)=O)ccc4N3)=C(O)c3ccccc32)cc1 (stereo unspecified) | 13 | 13 | –
7 | CC(C)(C)CCC1(NCc2ccccc2N)C(=O)C(C2=NS(=O)(=O)c3cc(NS(C)(=O)=O)ccc3N2)=C(O)c2ccccc21 (stereo unspecified) | 17 | 8 | bioavailability [3]: 8.9%; clearance [4]: 20 mL/min/kg; half-life [5]: 2.2 h; AUC(0-inf) [6]: 410 ng·h/mL; Cmax [7]: 80 ng/mL
8 | CC(C)CC[C@@]1(NCc2ccccc2)C(=O)C(C2=NS(=O)(=O)c3cc(NS(C)(=O)=O)ccc3N2)=C(O)c2ccccc21 | 10 | 16 | bioavailability [3]: 13.3%; clearance [4]: 19.3 mL/min/kg; half-life [5]: 1.7 h; AUC(0-inf) [6]: 600 ng·h/mL; Cmax [7]: 80 ng/mL; IC50 (Genome polyprotein): 16 nM; EC50 (Hepatitis C virus [8]): 68 nM; EC50 (Hepatitis C virus [9]): 15 nM; EC50 (Hepatitis C virus [10]): 273 nM; concentration at 1 h [11]: 3590 ng/g; concentration at 6 h [12]: 2350 ng/g; concentration at 12 h [13]: 880 ng/g; Kp at 1 h [14]: 12; Kp at 6 h [15]: 6; Kp at 12 h [16]: 3
9 | Cc1cc(C)c(CNC2(CCC(C)(C)C)C(=O)C(C3=NS(=O)(=O)c4cc(NS(C)(=O)=O)ccc4N3)=C(O)c3ccccc32)c(C)c1 (stereo unspecified) | 33 | 60 | –
10 | Cc1cccc(C)c1CNC1(CCC(C)(C)C)C(=O)C(C2=NS(=O)(=O)c3cc(NS(C)(=O)=O)ccc3N2)=C(O)c2ccccc21 (stereo unspecified) | 24 | 21 | bioavailability [3]: 53.7%; clearance [4]: 13 mL/min/kg; half-life [5]: 5 h; AUC(0-inf) [6]: 3500 ng·h/mL; Cmax [7]: 460 ng/mL
11 | CC(C)(C)CCC1(NCc2ccc(O)cc2)C(=O)C(C2=NS(=O)(=O)c3cc(NS(C)(=O)=O)ccc3N2)=C(O)c2ccccc21 (stereo unspecified) | 20 | 13 | –
12 | CC(C)(C)CCC1(NCc2ccc(-c3ccccc3)cc2)C(=O)C(C2=NS(=O)(=O)c3cc(NS(C)(=O)=O)ccc3N2)=C(O)c2ccccc21 (stereo unspecified) | 27 | – | –
13 | Cc1cccc(CNC2(CCC(C)(C)C)C(=O)C(C3=NS(=O)(=O)c4cc(NS(C)(=O)=O)ccc4N3)=C(O)c3ccccc32)n1 (stereo unspecified) | 15 | 13 | bioavailability [3]: 33.8%; clearance [4]: 28.3 mL/min/kg; half-life [5]: 1 h; AUC(0-inf) [6]: 1340 ng·h/mL; Cmax [7]: 150 ng/mL
14 | Cc1cc(CNC2(CCC(C)(C)C)C(=O)C(C3=NS(=O)(=O)c4cc(NS(C)(=O)=O)ccc4N3)=C(O)c3ccccc32)n(C)n1 (stereo unspecified) | 5 | 15 | –
15 | CC(C)(C)CCC1(NCc2ccco2)C(=O)C(C2=NS(=O)(=O)c3cc(NS(C)(=O)=O)ccc3N2)=C(O)c2ccccc21 (stereo unspecified) | 12 | 10 | –
16 | CC(C)(C)CCC1(NCc2ccc(OCc3ccccc3)cc2)C(=O)C(C2=NS(=O)(=O)c3cc(NS(C)(=O)=O)ccc3N2)=C(O)c2ccccc21 (stereo unspecified) | 27 | 118 | –
17 | CC(C)CC[C@@]1(NS(C)(=O)=O)C(=O)C(C2=NS(=O)(=O)c3cc(NS(C)(=O)=O)ccc3N2)=C(O)c2ccccc21 | 7 | 56 | bioavailability [3]: 0%; clearance [4]: 71.7 mL/min/kg; half-life [5]: 0.2 h
18 | COC(=O)NC1(CCC(C)C)C(=O)C(C2=NS(=O)(=O)c3cc(NS(C)(=O)=O)ccc3N2)=C(O)c2ccccc21 (stereo unspecified) | 25 | 210 | –
